The values that follow come from ChEMBL document CHEMBL1126865, “Structure-activity relationship within a series of pyrazolidinone antibacterial agents. 2. Effect of side-chain modification on in vitro activity and pharmacokinetic parameters” (J Med Chem, 1993).

A short description of data set [1]: Maximum concentration in male CD-1 mice after sc administration of 20 mg/kg. Type of data set: ADME, organism-based. Also on record: dose 20 mg/kg, route subcutaneous. Conditions: CD-1, mouse, in vivo. In a few lines: (§1)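 Male CD-1 mice received 20 mg/kg in 0.9% saline, orally or subcutaneously. Cumulative urine over 0–4 h was collected from metabolism cages into 0.1 M sodium citrate, pH 6.5, and stored at -70 °C. Drug levels were measured by agar well diffusion bioassay (E. coli ATCC4157 or Proteus providentia XC24) against spiked standard curves. Half-life = 0.693/β (terminal slope); urinary recovery as % of dose.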

Data set [2] is described as follows: Maximum concentration in male rats after iv administration of 20 mg/kg. The class given is ADME, organism-based. Also on record: dose 20 mg/kg, route intravenous. Conditions: rat, in vivo. In a few lines: (§2)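 Male Sprague-Dawley rats were given 20 mg/kg IV in 0.9% saline through an indwelling jugular cannula, which was also used for serial blood sampling. Plasma and cumulative urine (citrate pH 6.5, metabolism cages) were collected over 6 h and stored at -70 °C. Levels were measured by agar well diffusion bioassay against standard curves in plasma or citrate. Half-life = 0.693/β; recovery as % of dose.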

Data set [3] is described as follows: Half-life period in male CD-1 mice after sc administration of 20 mg/kg. To be noted: CD-1, mouse, in vivo. Type of data set: ADME, organism-based. Also on record: dose 20 mg/kg, route subcutaneous. The method in brief: as §1
A short description of data set [4]: Plasma half-life in rats after intravenous administration. The class given is ADME, organism-based. To be noted: rat. In a few lines: as §2
Data set [5] can be described thus: Plasma binding in male rats […] expressed as percentage of plasma binding. The class given is ADME, organism-based. To be noted: rat, iv, read-out: Plasma binding (converted). In a few lines:
(§3)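 Binding was measured in vitro in pooled Sprague-Dawley rat plasma at a drug concentration of 20 μg/mL by ultrafiltration and reported as % bound.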

A short description of data set [6]: Urinary recovery expressed as percentage dose in male CD-1 mice after po administration of 20 mg/kg. The class given is ADME, organism-based. Also on record: dose 20 mg/kg, route oral. To be noted: CD-1, mouse, urine. In a few lines: as §1
Data set [7] can be described thus: Urinary recovery expressed as percentage dose in male rats after iv administration of 20 mg/kg. The class given is ADME, organism-based. Also on record: dose 20 mg/kg, route intravenous. To be noted: rat, urine. In a few lines: as §2
Data set [8] deals with Escherichia coli. Description: Effective dose against Escherichia coli EC14 after po administration in mice. The class given is functional.
Data set [9] deals with Escherichia coli. Description: Effective dose against Escherichia coli EC14 after sc administration in mice. The class given is functional.
The subject of data set [10] is Escherichia coli. Description: Minimum inhibitory concentration against Escherichia coli EC14 after po administration in mice. Type of data set: functional.
The subject of data set [11] is Escherichia coli. The experiment in a line: Minimum inhibitory concentration against Escherichia coli EC14 after sc administration in mice. The class given is functional.
For a further data set, the system named is Klebsiella aerogenes. Description: In vitro antibacterial activity against Enterobacter aerogenes C32. Type of data set: functional.
For data set [12], the system named is Escherichia coli. Description: In vitro antibacterial activity against Escherichia coli EC14. The class given is functional.
The subject of another data set is Haemophilus influenzae. The experiment in a line: In vitro antibacterial activity against Haemophilus influenza C.L. Type of data set: functional.
A further data set has as its system Klebsiella pneumoniae. The experiment in a line: In vitro antibacterial activity against Klebsiella X26. The class given is functional.
A further data set relates to Pseudomonas aeruginosa. Description: In vitro antibacterial activity against Pseudomonas PS72. The class given is functional.
Data set [13] has as its system Staphylococcus epidermidis. The experiment in a line: In vitro antibacterial activity against Staphylococcus epidermidis 222. The class given is functional.
For the next data set, the system named is Staphylococcus aureus. Description: In vitro antibacterial activity against Staphylococcus aureus X1.1. Type of data set: functional.
Another data set deals with Streptococcus pneumoniae. Description: In vitro antibacterial activity against Streptococcus pneumoniae PARK. Type of data set: functional.
The test system of data set [14] is Streptococcus pyogenes. The experiment in a line: Effective dose against Streptococcus pyogenes (C203) after po administration in mice. The class given is functional.
In data set [15] the test system is Streptococcus pyogenes. Description: Effective dose against Streptococcus pyogenes (C203) after sc administration in mice. The class given is functional.
Data set [16] concerns Streptococcus pyogenes. The experiment in a line: Minimum inhibitory concentration against Streptococcus pyogenes (C203) after po administration in mice. Type of data set: functional.
For data set [17], the system named is Streptococcus pyogenes. The experiment in a line: Minimum inhibitory concentration against Streptococcus pyogenes (C203) after sc administration in mice. The class given is functional.
The nature of data set [18]: Half-life period in male rats after iv administration of 20 mg/kg. Type of data set: ADME, organism-based. Also on record: dose 20 mg/kg, route intravenous. To be noted: rat, in vivo. The method in brief:
as §2

The nature of data set [19]: Urinary recovery in male CD-1 mice after po administration of 20 mg/kg. To be noted: CD-1, mouse, urine. Further details: dose 20 mg/kg, route oral. The class given is ADME, organism-based. In a few lines:
as §1

Data set [20] is described as follows: Urinary recovery in male rats after iv administration of 20 mg/kg. Further details: dose 20 mg/kg, route intravenous. Type of data set: ADME, organism-based. Conditions: rat, urine. In a few lines:
as §2

Data set [21] can be described thus: Plasma binding expressed as percentage in rats […]. Type of data set: ADME, organism-based. To be noted: rat, iv, read-out: Plasma binding (converted). In a few lines:
as §3

Structures are written as SMILES. In brackets after ≈: the same amount, converted by molar mass.

As to `CO/N=C(\C(=O)N[C@H]1CN2CC(C#N)=C(C(=O)O)N2C1=O)c1csc(N)n1`, the Cmax stood at 71 µg/mL in [1] and 120 µg/mL in [2]. Moreover, the half-life in data set [3] was determined as 12.2 min; in [4] it was 18 min; in [18] it was 17.9 min. Also, the fraction unbound in data set [5] is 0.585. Besides, the dose excreted in data set [6] was less than 2%; in data set [7], 87.8%. Moreover, the ED50 in the data set on Escherichia coli [8] turned out to be 7.87 mg/kg; in the data set with Escherichia coli [9], 0.67 mg/kg; with Streptococcus pyogenes [14], 6.68 mg/kg; with Streptococcus pyogenes [15], 0.625 mg/kg. Also, the MIC came out at 0.25 µg/mL (≈ 0.639 µM) in the data set with Escherichia coli [10]; 0.25 µg/mL (≈ 0.639 µM) against Escherichia coli [11]; 1 µg/mL (≈ 2.56 µM) with Klebsiella aerogenes; 0.25 µg/mL (≈ 0.639 µM) in the data set on Escherichia coli [12]; 0.5 µg/mL (≈ 1.28 µM) against Haemophilus influenzae; 0.25 µg/mL (≈ 0.639 µM) with Klebsiella pneumoniae. The MIC in the data set on Pseudomonas aeruginosa is more than 128 µg/mL; in [13], 64 µg/mL (≈ 164 µM); with Staphylococcus aureus, 64 µg/mL (≈ 164 µM); against Streptococcus pneumoniae it was 0.25 µg/mL (≈ 0.639 µM); with Streptococcus pyogenes [16], 0.25 µg/mL (≈ 0.639 µM); with Streptococcus pyogenes [17], 0.25 µg/mL (≈ 0.639 µM).

As to `CO/N=C(\C(=O)NC1CN2CC(S(C)(=O)=O)=C(C(=O)O)N2C1=O)c1csc(N)n1` (stereo not drawn), the Cmax in data set [1] is 53.8 µg/mL; in data set [2] it was 120 µg/mL. Moreover, the half-life in data set [3] is 10.6 min; in data set [4], 25 min; in data set [18], 24.7 min. The dose excreted was less than 2% in data set [19] and 80.4% in data set [20]. The ED50 is 7.93 mg/kg in the data set with Escherichia coli [8], less than 0.625 mg/kg in the data set on Escherichia coli [9], 13.5 mg/kg with Streptococcus pyogenes [14] and 1.8 mg/kg in the data set on Streptococcus pyogenes [15]. Besides, the MIC in the data set on Escherichia coli [10] was determined as 0.06 µg/mL (≈ 0.135 µM); in the data set on Escherichia coli [11] it was 0.06 µg/mL (≈ 0.135 µM); in the data set on Klebsiella aerogenes, 0.25 µg/mL (≈ 0.562 µM); in the data set with Escherichia coli [12] it was 0.06 µg/mL (≈ 0.135 µM); against Haemophilus influenzae it was 0.5 µg/mL (≈ 1.12 µM); against Klebsiella pneumoniae, 0.125 µg/mL (≈ 0.281 µM). The MIC with Pseudomonas aeruginosa is more than 128 µg/mL; in [13] it was 64 µg/mL (≈ 144 µM); against Staphylococcus aureus it was 32 µg/mL (≈ 72 µM); against Streptococcus pneumoniae, 0.25 µg/mL (≈ 0.562 µM); against Streptococcus pyogenes [16], 0.03 µg/mL (≈ 0.0675 µM); against Streptococcus pyogenes [17], 0.03 µg/mL (≈ 0.0675 µM). In data set [21], the fraction unbound was 0.78.

Usually Cmax stands for the highest concentration seen after dosing. One may read the half-life as the time in which the quantity being followed falls by half. Low values mean rapid decline, high ones slow decline. What is called ED50 is the dose at which the effect has come halfway, by size or by number of responders. A lower ED50 goes with greater potency.
